Consider five molecules from ChEMBL document CHEMBL1135218, “Structure-based design, synthesis, and biological evaluation of irreversible human rhinovirus 3C protease inhibitors. Part 7: structure-activity studies of bicyclic 2-pyridone-containing peptidomimetics” (Bioorg Med Chem Lett, 2002).

Each structure is given as a SMILES string.

The target in experiment [1] is T1, Human rhinovirus A protease (Human rhinovirus sp.) (UniProt Q4U254).
T1 sequence (whole entry): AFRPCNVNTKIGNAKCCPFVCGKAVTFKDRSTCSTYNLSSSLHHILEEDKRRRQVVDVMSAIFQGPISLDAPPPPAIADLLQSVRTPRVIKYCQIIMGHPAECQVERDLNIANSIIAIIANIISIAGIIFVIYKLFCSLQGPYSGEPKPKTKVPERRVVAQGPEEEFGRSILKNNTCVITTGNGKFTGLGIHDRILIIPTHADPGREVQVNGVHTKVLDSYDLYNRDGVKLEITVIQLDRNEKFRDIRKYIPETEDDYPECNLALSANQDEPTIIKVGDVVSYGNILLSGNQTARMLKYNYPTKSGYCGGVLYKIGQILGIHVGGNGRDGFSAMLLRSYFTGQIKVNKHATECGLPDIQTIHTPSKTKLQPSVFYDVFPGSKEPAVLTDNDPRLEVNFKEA
Briefly: The compound was tested for the inhibitory activity against human rhinovirus-14 3C Protease. The essentials: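 HRV-14 3C protease was exposed to the irreversible inhibitor. Inactivation was expressed as the second-order rate constant kobs/[I] in M-1 s-1.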

Experiment [2] has as its system HeLa. Description: Compound was tested for the antirhinoviral activity against human rhinovirus (HRV-14) infected H1HeLa cells. Type of experiment: functional, cell-based.
Experiment [3] relates to HeLa. Description: Cytotoxic concentration against uninfected H1HeLa cell line. It is filed as functional. As to conditions: Homo sapiens.
Experiment [4] has as its system HeLa. Briefly: (§1) Tested for antirhinoviral activity of compound against HRV 39 infected H1HeLa cells; Cytotoxicity at > 10 uM. As to conditions: Homo sapiens. Type of experiment: functional, cell-based.
Experiment [5] deals with HeLa. Briefly: (§2) Tested for antirhinoviral activity of compound against HRV 14 infected H1HeLa cells; Cytotoxicity at > 10 uM. Type of experiment: functional, cell-based. To be noted: Homo sapiens.
Experiment [6] has as its system HeLa. Description: (§3) Tested for antirhinoviral activity of compound against HRV 10 infected H1HeLa cells; Cytotoxicity at > 10 uM. To be noted: Homo sapiens. It is filed as functional, cell-based.
The test system of experiment [7] is HeLa. Briefly: (§4) Tested for antirhinoviral activity of compound against HRV 16 infected H1HeLa cells; Cytotoxicity at > 10 uM. Type of experiment: functional. To be noted: Homo sapiens.
For experiment [8], the system named is HeLa. Description: (§5) Tested for antirhinoviral activity of compound against HRV 25 infected H1HeLa cells; Cytotoxicity at > 10 uM. It is filed as functional, cell-based. As to conditions: Homo sapiens.
The test system of experiment [9] is HeLa. Description: Tested for antirhinoviral activity of compound against HRV 9 infected H1HeLa cells. It is filed as functional, cell-based. As to conditions: Homo sapiens.
In experiment [10] the test system is HeLa. Description: (§6) Tested for antirhinoviral activity of compound against HRV 3 infected H1HeLa cells; Cytotoxicity at > 10 uM. It is filed as functional, cell-based. As to conditions: Homo sapiens.
For experiment [11], the system named is HeLa. Briefly: (§7) Tested for antirhinoviral activity of compound against HRV 87 infected H1HeLa cells; Cytotoxicity at > 10 uM. Type of experiment: functional. To be noted: Homo sapiens.
Experiment [12] concerns HeLa. Description: (§8) Tested for antirhinoviral activity of compound against HRV 2 infected H1HeLa cells; Cytotoxicity at > 10 uM. It is filed as functional. As to conditions: Homo sapiens.
The test system of experiment [13] is HeLa. Described as §8. Type of experiment: functional, cell-based. As to conditions: Homo sapiens.
In experiment [14] the test system is HeLa. The experiment is described as §7. Type of experiment: functional, cell-based. To be noted: Homo sapiens.
For experiment [15], the system named is HeLa. Described as §3. Type of experiment: functional. As to conditions: Homo sapiens.
For experiment [16], the system named is HeLa. The experiment is described as §1. It is filed as functional. As to conditions: Homo sapiens.
For experiment [17], the system named is HeLa. The experiment is described as §6. Type of experiment: functional. As to conditions: Homo sapiens.
Experiment [18] has as its system HeLa. The description is as §5. As to conditions: Homo sapiens. It is filed as functional.
The test system of experiment [19] is HeLa. The experiment is described as §4. As to conditions: Homo sapiens. It is filed as functional, cell-based.
Experiment [20] deals with HeLa. Described as §2. It is filed as functional. To be noted: Homo sapiens.
Experiment [21] relates to HeLa. Briefly: Tested for antirhinoviral activity of compound against HRV 9 infected H1HeLa cells; Cytotoxicity at > 10 uM. Type of experiment: functional. To be noted: Homo sapiens.

With `CCOC(=O)/C=C/[C@H](CCC(N)=O)NC(=O)[C@H](Cc1ccccc1)n1cccc(NC(=O)OCc2ccccc2)c1=O`, the K obs / 1 in experiment [1] was determined as 114000 M⁻¹ s⁻¹. Besides, in the experiment with HeLa [2], the EC50 worked out at 33 nM. Besides, it took 50000 nM to reach half-maximal cytotoxicity in the experiment on HeLa [3] (CC50).

With `CCOC(=O)/C=C/[C@H](CCC(N)=O)NC(=O)Cn1cccc(NC(=O)OCc2ccccc2)c1=O`, the K obs / 1 in experiment [1] was found to be 348 M⁻¹ s⁻¹. This molecule also showed an EC50 in the experiment with HeLa [2] of more than 10000 nM. In the experiment on HeLa [3], this molecule returned a CC50 of more than 10000 nM.

In turn, `CCOC(=O)/C=C/[C@H](CCC(N)=O)NC(=O)[C@@H]1CCc2ccc(NC(=O)OCc3ccccc3)c(=O)n21` showed a K obs / 1 in [1] of 4540 M⁻¹ s⁻¹. In the experiment on HeLa [2], this molecule registered an EC50 of 9000 nM. In the experiment with HeLa [3], the CC50 was more than 100000 nM.

On to `CCOC(=O)/C=C/[C@H](C[C@@H]1CCNC1=O)NC(=O)[C@@H]1CCc2ccc(NC(=O)c3cc(C)on3)c(=O)n21`, for which the EC50 worked out at 16 nM in the experiment on HeLa [4]; 162 nM in the experiment with HeLa [5]; 41 nM with HeLa [6]; 162 nM with HeLa [8]; 121 nM with HeLa [9]; 43 nM in the experiment with HeLa [10]. For the same molecule, the EC50 in the experiment on HeLa [13] stood at 37 nM; in the experiment with HeLa [14], 58 nM; in the experiment on HeLa [2] it was 162 nM; in the experiment on HeLa [19], 72 nM. Besides, the EC90 in the experiment with HeLa [7] is 303 nM; with HeLa [11], 110 nM; in the experiment on HeLa [12] it was 119 nM; in the experiment on HeLa [15], 175 nM; with HeLa [16] it was 152 nM; in the experiment on HeLa [17], 133 nM. In addition, the EC90 in the experiment with HeLa [18] is 616 nM; with HeLa [20], 298 nM; in the experiment on HeLa [21] it was 257 nM. Moreover, the K obs / 1 in experiment [1] came out at 177000 M⁻¹ s⁻¹. For the same molecule, the CC50 in the experiment on HeLa [3] is more than 10000 nM.

In experiment [1], `CCOC(=O)/C=C/[C@H](CCC(N)=O)NC(=O)[C@@H]1CS[C@H]2CC[C@H](NC(=O)OCc3ccccc3)C(=O)N21` returned a K obs / 1 of 26 M⁻¹ s⁻¹. For the same molecule, the EC50 in the experiment with HeLa [2] was more than 10000 nM. The CC50 in the experiment with HeLa [3] was more than 10000 nM.

Usually EC50 stands for the concentration giving half of the maximal effect. Higher therefore signals lower potency in that assay. A word on the CC50: it is the concentration that lowers cell viability or growth by half. Low readings indicate greater toxicity to the cells, high ones lower toxicity to the cells. The EC90 is the point of the concentration-response curve where the effect stands at 90%.
